In ChEMBL document CHEMBL2321856, “Optimizing small molecule inhibitors of calcium-dependent protein kinase 1 to prevent infection by Toxoplasma gondii” (J Med Chem, 2013):
pEC50, pIC50: −log10 of the molar value. The source made the active and inactive calls. No cut-off for these calls is given here.

Key:
Toxoplasma gondii [1] = assay: Antiparasitic activity against Toxoplasma gondii type 2 expressing Pru-LUC infected in Balb/c mouse assessed reduction in number of tissue cysts in brain at 5 mg/kg, […] for 10 days measured after 30 days by fluorescently labeled lectin staining based microscopic analysis relative to control; assay type: functional, organism-based; design: dose 5 mg/kg; conditions: type II
Toxoplasma gondii [2] = assay: Ratio of growth inhibition of Toxoplasma gondii harboring wild type CDPK1 to growth inhibition of Toxoplasma gondii harboring CDPK1 G128M mutant; assay type: functional
Toxoplasma gondii [3] = assay: Antiparasitic activity against Toxoplasma gondii harboring wild type CDPK1 infected in HFF cells incubated for 20 mins prior to infection followed by compound washout at 1 hr measured after 72 hrs by crystal violet staining method; assay type: functional, organism-based
Method in brief: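 CDPK1-cKO parasites complemented with wild-type CDPK1, grown 72 h with 1 μg/ml ATc and kept in ATc throughout. Parasites pre-incubated 20 min at 37°C in DMEM/10% FBS with compound or 1% DMSO vehicle. 10⁵ per well added to confluent HFF, spun 300g for 2 min, infected 1 h at 37°C, then rinsed 5× with warm PBS. Grown 72 h with ATc; lysis read by crystal violet A570, as % of DMSO control.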

Toxoplasma gondii RH [4] = assay: Selectivity ratio of IC50 for Toxoplasma gondii RH CDPK1 G128S mutant to Toxoplasma gondii RH full length CDPK1
Toxoplasma gondii RH [5] = assay: Selectivity ratio of IC50 for Toxoplasma gondii RH CDPK1 G128A mutant to Toxoplasma gondii RH full length CDPK1
Toxoplasma gondii [6] = assay: Antiparasitic activity against wild type tachyzoites of Toxoplasma gondii RH type 1 infected in HFF cells incubated for 20 mins prior to inoculation followed by compound washout at 4 hrs measured after 72 hrs by beta-galactoside reporter assay; assay type: functional, organism-based; conditions: RH type 1, HFF
Method in brief: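 Type I RH 2F clone (β-gal) in confluent HFF, DMEM with 10% FBS. Compounds diluted from 10 mM DMSO stock into medium with 1% DMSO (also no-compound control). Parasites preincubated 20 min at room temperature with compound, 5×10^2/well added, spun ~300 g 5 min. Washed with warm PBS at 4 h, grown to 72 h. Triton X-100 lysis, chlorophenol red-β-D-galactopyranoside, A570. Triplicates; EC50 from variable-slope sigmoidal fit.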

[7] = Inhibition of Toxoplasma gondii RH full length CDPK1 expressed in Escherichia coli BL21(DE3) using syntide-2 peptide as substrate after 20 mins by ELISA; assay type: cell-free
Method in brief: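 His-tagged recombinant CDPK1 purified by nickel affinity. Syntide-2-coated plates blocked with 3% BSA. Reaction run 20 min at 30°C in HEPES pH 7.5 with 10 mM MgCl₂, 2.5 mM CaCl₂, 0.1 mM EGTA and 1 mM DTT. Each enzyme used at its half-maximal-activity concentration with ATP at its own Km. Phosphopeptide detected by mAb MS-6E6/HRP-TMB at A450. Triplicates; IC50 from variable-slope sigmoidal fit.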

Toxoplasma gondii [8] = assay: Antiparasitic activity against tachyzoites of Toxoplasma gondii RH type 1 infected in HFF cells incubated for 4 hrs followed by compound washout measured after 72 hrs by beta-galactoside reporter assay; assay type: functional, organism-based; conditions: RH type 1, HFF
Method in brief: (§1)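 RH type I 2F clone expressing β-gal; compounds from 10 mM DMSO stocks diluted in medium with 1% DMSO. Parasites preincubated with compound 20 min at room temperature, then 5×10^2/well added to confluent HFF in DMEM/10% FBS and centrifuged. Washed with warm PBS after 4 or 24 h, grown to 72 h. Lysed in 1% Triton X-100; 1 mM chlorophenol red-β-D-galactopyranoside, A570.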

Toxoplasma gondii [9] = assay: Antiparasitic activity against trachyzoites of Toxoplasma gondii type 2 expressing Pru-LUC infected in Balb/c mouse assessed as host survival at 5 mg/kg, ip administered for 10 days measured on day 30; conditions: type II
Liver microsomes [10] = assay: Intrinsic clearance in rat liver microsomes assessed per mg of protein after 10 to 60 mins by LC-MS analysis in presence of NADPH; assay type: ADME, Microsome
Liver microsomes [11] = assay: Half life in rat liver microsomes by LC-MS analysis; assay type: ADME, Microsome
Toxoplasma gondii [12] = assay: Antiparasitic activity against tachyzoites of Toxoplasma gondii RH type 1 infected in HFF cells incubated for 24 hrs followed by compound washout measured after 72 hrs by beta-galactoside reporter assay; assay type: functional, organism-based; method in brief: as §1

SMILES	pEC50 (Toxoplasma gondii [6])	pIC50 [7]	other results
Cc1cccc(Cc2nn(C(C)(C)C)c3ncnc(N)c23)c1	6.96	8.40	Activity (Toxoplasma gondii [1]): Active; Ratio (Toxoplasma gondii [2]): 100; Activity (Toxoplasma gondii [3]): Active; Ratio IC50 (Toxoplasma gondii RH [4]): 5.6; Ratio IC50 (Toxoplasma gondii RH [5]): 3; pEC50 (Toxoplasma gondii [8]): 7.00; Activity (Toxoplasma gondii [9]): Active
CC(C)n1nc(Cc2cc(F)cc(Cl)c2)c2c(N)ncnc21	6.74	8.34	CLint (Liver microsomes [10]): > 0.35 mL/min/mg; t1/2 (Liver microsomes [11]): 2.4 min; Ratio (Toxoplasma gondii [2]): 100; Activity (Toxoplasma gondii [3]): Active
CC(C)n1nc(Cc2cccc(Cl)c2F)c2c(N)ncnc21	5.85	8.84	
CC(C)(C)c1ccc(-c2nn(C(C)(C)C)c3ncnc(N)c23)cc1	5.42	5.88	
CC(C)(C)n1nc(-c2cccc3ccccc23)c2c(N)ncnc21	6.15		
CC(C)n1nc(Cc2ccc(F)c(Cl)c2)c2c(N)ncnc21	6.25	7.88	
CC(C)(C)n1nc(-c2cccc(OCc3ccccc3)c2)c2c(N)ncnc21	4.94	6.43	
CC(C)(C)n1nc(Cc2ccc(F)c(Cl)c2)c2c(N)ncnc21	6.39	8.07	CLint (Liver microsomes [10]): > 0.35 mL/min/mg; t1/2 (Liver microsomes [11]): 4 min
CC(C)n1nc(Cc2cc(Cl)ccc2F)c2c(N)ncnc21	5.17	7.03	
CC(C)(C)n1nc(Cc2cccc(I)c2)c2c(N)ncnc21	5.95	7.89	
CC(C)n1nc(Cc2cccc(Cl)c2Cl)c2c(N)ncnc21	6.60	8.62	Activity (Toxoplasma gondii [1]): Active; CLint (Liver microsomes [10]): 0.19 mL/min/mg; t1/2 (Liver microsomes [11]): 7 min; Ratio (Toxoplasma gondii [2]): 100; Activity (Toxoplasma gondii [3]): Active; Activity (Toxoplasma gondii [9]): Active
CC(C)(C)n1nc(Cc2cccc(Br)c2)c2c(N)ncnc21	6.42	8.02	CLint (Liver microsomes [10]): > 0.35 mL/min/mg; t1/2 (Liver microsomes [11]): 3 min
CC(C)(C)n1nc(Cc2ccc3ccccc3c2)c2c(N)ncnc21	5.71	7.45	
CC(C)n1nc(Cc2cc(F)cc(F)c2)c2c(N)ncnc21	5.68	7.29	
CC(C)(C)n1nc(-c2cccc(OCc3c(Cl)cccc3Cl)c2)c2c(N)ncnc21	5.34	5.61	
CC(C)(C)n1nc(-c2cccc(Oc3ccccc3)c2)c2c(N)ncnc21	5.88	7.57	
CC(C)n1nc(C(O)c2cccc(Cl)c2Cl)c2c(N)ncnc21 (stereo not drawn)	5.02	6.70	CLint (Liver microsomes [10]): 0.068 mL/min/mg; t1/2 (Liver microsomes [11]): 20.2 min
CC(C)(C)n1nc(Cc2cccc(Cl)c2Cl)c2c(N)ncnc21	6.42	8.47	
CC(C)(C)n1nc(-c2ccc3c(c2)OCO3)c2c(N)ncnc21	6.21	7.86	
CC(C)(C)n1nc(Cc2cccc(Cl)c2)c2c(N)ncnc21	7.52		Activity (Toxoplasma gondii [1]): Active; Activity (Toxoplasma gondii [3]): Active; Activity (Toxoplasma gondii [9]): Active
CC(C)(C)n1nc(Cc2cccc3ccccc23)c2c(N)ncnc21	5.88		
CC(C)n1nc(C(F)c2cccc(Cl)c2Cl)c2c(N)ncnc21 (stereo not drawn)	5.58	7.87	CLint (Liver microsomes [10]): 0.107 mL/min/mg; t1/2 (Liver microsomes [11]): 12.9 min
CCc1nc(N)nc(N)c1-c1ccc(Cl)cc1			Activity (Toxoplasma gondii [12]): Active
CC(C)(C)n1nc(Cc2cc(F)cc(F)c2)c2c(N)ncnc21	6.21		Activity (Toxoplasma gondii [1]): Active; Activity (Toxoplasma gondii [9]): Active
CC(C)(C)n1nc(Cc2cccc(Cl)c2F)c2c(N)ncnc21	6.44	8.13	CLint (Liver microsomes [10]): > 0.35 mL/min/mg; t1/2 (Liver microsomes [11]): 2.5 min
CC(C)(C)n1nc(Cc2cc(Cl)ccc2F)c2c(N)ncnc21	6.04	7.90	CLint (Liver microsomes [10]): 0.25 mL/min/mg; t1/2 (Liver microsomes [11]): 5.5 min
CC(C)(C)n1nc(Cc2cc(F)cc(Cl)c2)c2c(N)ncnc21	6.37	7.88	
